Results gathered from unrelated publications.
Lines come from different studies, so protocols differ.
Effect on: cell growth or viability

With COc1cccc(Cn2nc(-c3ccc(CN)o3)c3ccccc32)c1 the inhibition was 78% (RBE; ATP luminescence; 46 µM, 72 h).
For COCCCNC(=O)c1ccc(-c2nc3ccc4[nH]ncc4c3c3c2CCCC3)cc1, the GI50 was 2900 nM (MV4-11; resazurin; 72 h).
COCCC(=O)Nc1ccccc1/N=c1\cc(-c2ccc3nc(N)oc3c2)oc2ccccc12 has an inhibition of 0.9% (MDA-MB-468; CCK-8; 1 µM).
The GI50 of Cc1n[nH]c2ccc3nc(-c4ccc(C(=O)NCCN(C)C)cc4F)c4c(c3c12)CCCC4 is reported as 27 nM (MV4-11; resazurin; 72 h).
With NCC(=O)Nc1ccccc1/N=c1\cc(-c2ccc3c(c2)OCO3)oc2ccccc12 the inhibition was 3.86% (MDA-MB-468; CCK-8; 1 µM).
The GI50 of O=C(NCCc1ccccn1)c1ccc(-c2nc3ccc4[nH]ncc4c3c3c2CCCC3)cc1 is reported as 1000 nM (MV4-11; resazurin; 72 h).
For OCc1ccc(-c2ccn(Cc3ccccc3)n2)o1, the inhibition was 47% (RBE; ATP luminescence; 46 µM, 72 h).
With COC(=O)CNC(=O)C(=O)OC the viability was 113% (HBL1; ATP luminescence; 0.5 µM, 5 days).
The inhibition of NCC(=O)Nc1ccccc1/N=c1\cc(-c2ccc3c(c2)OCCO3)oc2cc(F)ccc12 is reported as 11.8% (MDA-MB-468; CCK-8; 1 µM).
OCc1ccc(-c2nn(Cc3ccccc3F)c3ccccc23)o1 has an inhibition of 68% (RBE; ATP luminescence; 46 µM, 72 h).
NCCC(=O)Nc1ccc(/N=c2\cc(-c3ccc4c(c3)OCO4)oc3ccccc23)cc1 has an inhibition of 6.16% (MDA-MB-468; CCK-8; 1 µM).
For CN(C)CCNC(=O)c1ccc(-c2nc3ccc4[nH]ncc4c3c3c2CC3)cc1, the GI50 was 1300 nM (MV4-11; resazurin; 72 h).
COc1cc(Cn2nc(-c3ccc(CO)o3)c3ccccc32)ccn1 gave an inhibition of 62% (RBE; ATP luminescence; 46 µM, 72 h).
O=C(NC1CCCCC1)c1ccc(-c2nc3ccc4[nH]ncc4c3c3c2CCCC3)cc1 gave a GI50 of 4300 nM (MV4-11; resazurin; 72 h).
The inhibition of C[C@H](N)C(=O)Nc1ccccc1/N=c1\cc(-c2ccc3c(c2)OCO3)oc2ccccc12 is reported as 6.3% (MDA-MB-468; CCK-8; 1 µM).
OCc1ccc(-c2nn(Cc3cccc(Cl)c3)c3ccccc23)o1 gave an inhibition of 75% (RBE; ATP luminescence; 46 µM, 72 h).
With CN1CCN(C(=O)c2ccc(-c3nc4ccc5[nH]ncc5c4c4c3CCCC4)cc2)CC1 the GI50 was 1300 nM (MV4-11; resazurin; 72 h).
CCN(Cc1c(F)cccc1OC)c1ccc(CO)c(Cl)c1 has an inhibition of 65% (RBE; ATP luminescence; 46 µM, 72 h).
For COc1ccc2/c(=N/c3ccccc3NC(=O)[C@@H](N)C(C)(C)C)cc(-c3ccc4c(c3)OCCO4)oc2c1, the inhibition was 10.8% (MDA-MB-468; CCK-8; 1 µM).
O=C(NO)c1ccc(CC(=O)N(CCO)c2ccccc2)cc1 gave a viability of 117% (HBL1; ATP luminescence; 0.5 µM, 5 days).
